# Results published in publication PMC5292677 (Leukemia, 2016).
# “Also recorded” adds a separate entry of the source.
# Legend:
# Format in all cases: in vivo, human
# cytokines = experiment: PD: plasma biomarkers
# Method in brief: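 Predose plasma was drawn on Day 1 of Cycles 1–4. Eighty-eight cytokines/proteins were quantified on a multiplexed HumanMAP v2.0 panel. Analysis covered patients with ≥1 dose, a baseline value and ≥1 evaluable post-baseline sample.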
# JAK2^V617F allele burden = experiment: PD: JAK2V617F allele burden
# Method in brief: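 JAK2 allele burden was sampled on Day 1 of Cycles 1, 2 and 4, then every 3 cycles, during continuous 28-day oral dosing. On-treatment values were compared with the predose baseline. Analysis covered patients with ≥1 dose, a baseline value and ≥1 evaluable post-baseline assessment.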
# [1] = tested on: patients with myelofibrosis; experiment: Splenic response by palpation
# Method in brief: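 Spleen size was measured by palpation and response scored by IWG-MRT criteria. Assessments fell on Day 1 of Cycles 2, 3 and 4, then every 3 cycles, during daily oral dosing in continuous 28-day cycles. Analysis covered patients who completed ≥1 cycle and had baseline splenomegaly ≥5 cm.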
# [2] = 21 patients, doses ⩾300 mg QD, following 4 cycles
# [3] = 36 evaluable patients, all cohorts
smiles,measurement,setting,value
C[C@H](Nc1cc(-c2cnn(C)c2)cc(Nc2cnccn2)n1)c1ccc(F)cc1 [NS-018],"B2M, CRP, IL-18, myeloperoxidase and TNFR2 plasma levels",cytokines; [2],Dose-dependent downregulation
same,"Erythropoietin, leptin and eotaxin-1 plasma levels",cytokines; [2],dose-dependent upregulation
same,Tumor necrosis factor-α and IL-6 levels,cytokines; after 4 weeks of treatment,unchanged
same,JAK2^V617F allele burden during treatment,JAK2^V617F allele burden; JAK2^V617F-positive patients,largely unchanged; also recorded: remained similar to the baseline value in almost all patients
same,Patients with decrease in allele burden of ⩾25%,JAK2^V617F allele burden; at Cycle 7 in one and Cycle 16 in the other,2 patients
same,Median (range) cycles to splenic reduction ⩾50%,[1]; 100 mg BID,7.5 (3–12) cycles
same,Median (range) cycles to splenic reduction ⩾50%,[1]; 200 mg BID,1 cycles
same,Median (range) cycles to splenic reduction ⩾50%,[1]; 200 mg QD,3 cycles
same,Median (range) cycles to splenic reduction ⩾50%,[1]; 250 mg BID,3 cycles
same,Median (range) cycles to splenic reduction ⩾50%,[1]; 300 mg BID,1 cycles
same,Median (range) cycles to splenic reduction ⩾50%,[1]; 300 mg QD,2 (1–8) cycles
same,Median (range) cycles to splenic reduction ⩾50%,[1]; 400 mg BID,1.5 (1–2) cycles
same,Median (range) cycles to splenic reduction ⩾50%,[1]; 400 mg QD,1 cycles
same,Patients achieving ⩾50% reduction in palpable spleen size,[1]; [3],56%
same,Patients with splenic reduction of 100%,[1]; [3],31%
same,Patients with 100% splenic reduction,[1]; JAK2^V617F-negative responders,3 patients
same,Median duration of splenic response (range),[1]; all cohorts,5.5 (1–24) cycles
same,Median (range) cycles to splenic reduction ⩾50%,[1]; all dose cohorts,1 (1–12) cycles
same,Patients achieving ⩾50% reduction in spleen size,[1]; baseline spleen >10 cm,15 patients
same,Patients attaining 100% reduction in spleen size,[1]; baseline spleen ⩽10 cm,5 patients
same,Patients achieving ⩾50% reduction in palpable spleen size,[1]; evaluable patients with prior JAK2 inhibitor treatment,47%
same,Patients achieving ⩾50% reduction in palpable spleen size,[1]; evaluable patients with the JAK2^V617F mutation,50%
same,Median (range) cycles to splenic reduction ⩾50%,[1]; prior JAK2 inhibitor treatment,2 (1–12) cycles
same,Patients with 100% splenic reduction,[1]; responders with the JAK2^V617F mutation,8 patients
